In ChEMBL document CHEMBL4257503, “N-Acetyl-3-aminopyrazoles block the non-canonical NF-kB cascade by selectively inhibiting NIK” (Medchemcomm, 2018):

How the values were obtained:
[1] = Cytotoxicity against human SKBR3 cells assessed as cell viability at 1 uM after 6 hrs by CellTiter Glo luminescent assay relative to control; assay type: cell-based, SK-BR-3; details: read-out: Activity
[2] = molecular target: T1, Inhibitor of nuclear factor kappa-B kinase subunit beta (Homo sapiens, UniProt O14920); assay: Inhibition of recombinant human full-length N-terminal GST-fused/His6-tagged IKKbeta (M1 to S756 residues) expressed in Sf9 insect cells using ERLLDDRHDSGLDSMKDEE peptide as substrate measured after 60 mins by ADP-Glo kinase assay
T1 sequence (O14920 whole entry): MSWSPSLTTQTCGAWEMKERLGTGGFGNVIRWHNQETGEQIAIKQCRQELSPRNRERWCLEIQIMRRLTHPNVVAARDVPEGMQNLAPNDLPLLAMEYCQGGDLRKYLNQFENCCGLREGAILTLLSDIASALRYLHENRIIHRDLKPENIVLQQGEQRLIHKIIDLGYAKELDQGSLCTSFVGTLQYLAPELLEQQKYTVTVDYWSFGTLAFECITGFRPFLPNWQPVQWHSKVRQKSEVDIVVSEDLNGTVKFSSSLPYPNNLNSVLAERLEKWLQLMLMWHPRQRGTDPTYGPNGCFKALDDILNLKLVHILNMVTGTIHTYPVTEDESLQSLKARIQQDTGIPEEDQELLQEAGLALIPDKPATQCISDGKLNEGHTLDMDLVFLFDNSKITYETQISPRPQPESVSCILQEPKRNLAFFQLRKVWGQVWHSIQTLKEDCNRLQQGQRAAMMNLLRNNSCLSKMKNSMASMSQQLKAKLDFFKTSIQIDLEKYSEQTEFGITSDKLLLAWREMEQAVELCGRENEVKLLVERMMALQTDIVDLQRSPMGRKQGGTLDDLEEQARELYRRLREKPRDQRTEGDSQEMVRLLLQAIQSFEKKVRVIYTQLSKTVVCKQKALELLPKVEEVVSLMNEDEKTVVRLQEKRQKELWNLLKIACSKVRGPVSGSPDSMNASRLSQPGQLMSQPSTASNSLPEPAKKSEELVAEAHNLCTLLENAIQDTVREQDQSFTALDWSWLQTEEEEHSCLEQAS

[3] = molecular target: Mitogen-activated protein kinase kinase kinase 14 (Homo sapiens, UniProt Q99558); assay: Inhibition of recombinant human full-length N-terminal GST-fused/His6-tagged NIK (M1 to P947 residues) expressed in Sf9 insect cells using AKDVDQGSLCTSFVGTLQY peptide as substrate measured after 60 mins by ADP-Glo kinase assay
Sequence of Mitogen-activated protein kinase kinase kinase 14 (Q99558 whole entry, the tested form may be a part): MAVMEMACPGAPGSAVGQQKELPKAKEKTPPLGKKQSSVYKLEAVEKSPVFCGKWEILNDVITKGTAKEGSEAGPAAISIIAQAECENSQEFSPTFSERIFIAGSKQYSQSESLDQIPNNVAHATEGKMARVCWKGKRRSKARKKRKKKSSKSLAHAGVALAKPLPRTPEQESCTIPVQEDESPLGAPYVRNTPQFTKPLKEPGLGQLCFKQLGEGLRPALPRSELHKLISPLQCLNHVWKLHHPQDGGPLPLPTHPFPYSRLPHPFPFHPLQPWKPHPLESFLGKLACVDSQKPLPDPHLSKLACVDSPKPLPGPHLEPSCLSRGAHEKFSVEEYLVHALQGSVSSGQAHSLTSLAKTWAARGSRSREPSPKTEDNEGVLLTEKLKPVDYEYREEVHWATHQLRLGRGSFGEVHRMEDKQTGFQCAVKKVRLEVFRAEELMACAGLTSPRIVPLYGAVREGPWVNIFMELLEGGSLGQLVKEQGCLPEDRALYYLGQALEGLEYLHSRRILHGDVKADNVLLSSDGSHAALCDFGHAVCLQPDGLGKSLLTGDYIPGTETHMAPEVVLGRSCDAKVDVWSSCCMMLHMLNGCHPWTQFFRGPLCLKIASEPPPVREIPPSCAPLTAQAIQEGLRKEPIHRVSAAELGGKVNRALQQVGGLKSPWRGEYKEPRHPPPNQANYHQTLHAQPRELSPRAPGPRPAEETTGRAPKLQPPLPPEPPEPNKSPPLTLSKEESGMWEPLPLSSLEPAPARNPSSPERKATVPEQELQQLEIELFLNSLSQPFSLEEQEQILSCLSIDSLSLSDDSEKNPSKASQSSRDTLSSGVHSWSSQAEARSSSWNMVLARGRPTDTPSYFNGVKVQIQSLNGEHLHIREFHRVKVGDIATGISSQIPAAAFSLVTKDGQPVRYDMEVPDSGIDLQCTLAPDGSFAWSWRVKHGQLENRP

[4] = Cytotoxicity against human MDA-MB-231 cells assessed as cell viability at 1 uM after 6 hrs by CellTiter Glo luminescent assay relative to control; assay type: cell-based; details: read-out: Activity
[5] = molecular target: T2, Inhibitor of nuclear factor kappa-B kinase subunit epsilon (Homo sapiens, UniProt Q14164); assay: Inhibition of recombinant human full-length N-terminal GST-fused/His6-tagged IKKepsilon (M1 to V716 residues) expressed in Sf9 insect cells using ERLLDDRHDSGLDSMKDEE peptide as substrate measured after 60 mins by ADP-Glo kinase assay
T2 sequence (Q14164 whole entry): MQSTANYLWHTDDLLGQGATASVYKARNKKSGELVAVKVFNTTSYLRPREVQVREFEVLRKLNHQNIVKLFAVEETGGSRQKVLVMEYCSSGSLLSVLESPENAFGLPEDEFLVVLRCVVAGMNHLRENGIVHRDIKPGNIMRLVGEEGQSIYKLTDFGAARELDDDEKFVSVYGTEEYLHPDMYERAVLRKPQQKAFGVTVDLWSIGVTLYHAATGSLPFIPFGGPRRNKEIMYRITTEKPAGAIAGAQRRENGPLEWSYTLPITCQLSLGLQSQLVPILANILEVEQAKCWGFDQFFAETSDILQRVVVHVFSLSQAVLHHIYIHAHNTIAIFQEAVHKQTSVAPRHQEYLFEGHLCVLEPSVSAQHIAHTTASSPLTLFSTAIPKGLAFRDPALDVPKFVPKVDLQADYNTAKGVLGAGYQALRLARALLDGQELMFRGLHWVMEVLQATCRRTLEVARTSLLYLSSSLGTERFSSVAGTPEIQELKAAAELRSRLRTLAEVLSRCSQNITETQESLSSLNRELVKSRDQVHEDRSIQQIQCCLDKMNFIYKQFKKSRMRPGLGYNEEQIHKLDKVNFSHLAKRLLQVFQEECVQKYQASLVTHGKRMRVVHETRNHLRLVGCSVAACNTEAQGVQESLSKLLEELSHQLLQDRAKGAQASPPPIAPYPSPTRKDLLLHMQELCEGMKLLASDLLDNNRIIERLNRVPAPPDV

[6] = molecular target: T3, Inhibitor of nuclear factor kappa-B kinase subunit alpha (Homo sapiens, UniProt O15111); assay: Inhibition of recombinant full length human His-tagged IKKalpha expressed in baculovirus expression system using ERLLDDRHDSGLDSMKDEE peptide as substrate measured after 60 mins by ADP-Glo kinase assay
T3 sequence (O15111 whole entry): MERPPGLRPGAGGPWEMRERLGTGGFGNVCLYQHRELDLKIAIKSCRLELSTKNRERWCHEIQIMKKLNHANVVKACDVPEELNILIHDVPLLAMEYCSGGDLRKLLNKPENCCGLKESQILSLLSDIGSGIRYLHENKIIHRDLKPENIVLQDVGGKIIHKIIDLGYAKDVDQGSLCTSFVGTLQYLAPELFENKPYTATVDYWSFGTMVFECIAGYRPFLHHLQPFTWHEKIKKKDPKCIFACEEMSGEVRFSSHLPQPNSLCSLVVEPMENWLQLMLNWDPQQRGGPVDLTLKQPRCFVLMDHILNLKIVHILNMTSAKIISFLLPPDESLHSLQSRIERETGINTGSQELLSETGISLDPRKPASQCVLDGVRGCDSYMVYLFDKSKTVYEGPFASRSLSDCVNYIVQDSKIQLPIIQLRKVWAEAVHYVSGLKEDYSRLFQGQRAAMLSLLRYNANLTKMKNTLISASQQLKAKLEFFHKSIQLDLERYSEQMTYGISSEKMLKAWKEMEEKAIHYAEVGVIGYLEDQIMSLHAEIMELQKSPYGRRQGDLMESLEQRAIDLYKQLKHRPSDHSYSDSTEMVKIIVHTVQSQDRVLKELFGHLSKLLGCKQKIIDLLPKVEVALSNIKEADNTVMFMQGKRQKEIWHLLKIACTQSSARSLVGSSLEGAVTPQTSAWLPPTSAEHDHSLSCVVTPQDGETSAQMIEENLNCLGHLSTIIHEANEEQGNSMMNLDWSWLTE
Procedure, shortened: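 Recombinant human IKKα, peptide substrate 100 µM, enzyme 8 ng/µL, ATP 1 µM in Tris-HCl pH 7.5 buffer with MgCl2, MnCl2, DTT, Na3VO4, BSA; 25°C, 60 min; ADP-Glo luminescence. Ten concentrations 0.005–100 µM; IC50 by nonlinear regression; means ± SD of three independent experiments.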

MDA-MB-231 = assay: Inhibition of NFkappaB activation in human MDA-MB-231 cells at 1 uM after 6 hrs by dual luciferase reporter gene assay relative to control; assay type: cell-based
Homo sapiens = species on record: Homo sapiens; assay: Inhibition of NFkappaB activation in human SKBR3 cells at 1 uM after 6 hrs by dual luciferase reporter gene assay relative to control; assay type: cell-based
[7] = Cytotoxicity against human EJM cells assessed as cell viability at 1 uM after 6 hrs by CellTiter Glo luminescent assay relative to control; assay type: cell-based; details: read-out: Activity

Q: Which viability at 6 h, 1 µM [1] does the source give for `COCCOc1cnc(N)nc1-c1c[nH]c2ccc(C#CC(C)(C)O)cc12` here?
A: ≥ 80%

Q: What about the IC50 [2] of the same compound?
A: > 100 µM

Q: And the IC50 [3]?
A: 0.07 µM

Q: What about the viability at 6 h, 1 µM [4] of the same compound?
A: ≥ 80%

Q: And the IC50 [5]?
A: > 100 µM

Q: What about the IC50 [6] of the same compound?
A: > 100 µM

Q: And the inhibition (MDA-MB-231)?
A: 7.1%

Q: And the inhibition (Homo sapiens)?
A: 2.3%

Q: What about the viability at 6 h, 1 µM [7] of the same compound?
A: ≥ 80%
